Assay results taken from publication PMC6226330 (ACS Infectious Diseases, 2018).
Read-outs that look alike come from different tables or passages of the source.

Assays:
[1] = test system: S. aureus; experiment: In vitro uptake of 2-[18F]F-PABA by S. aureus; type: cell-based
Outline: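 Cells were incubated with 10 kBq/mL 2-[18F]F-PABA at 37 °C with rapid agitation, with graded PABA concentrations for blocking. Cells were then pelleted, washed three times in PBS, and gamma-counted. At least six replicates were run per point. Data were expressed as percentage or normalized to total protein (Bradford).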

[2] = test system: S. aureus (Newman); experiment: Rat triceps infection versus sterile inflammation model, PET/CT and ex vivo; type: in vivo; settings: for infected triceps to inflamed triceps ratio: PET; for PET signal at infection site versus sterile inflammation: [18F]FDG PET, 60–80 min postinjection, P = 0.2, n = 4
Outline: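 Rats received live S. aureus Newman (50 μL) in the right triceps and heat-killed bacteria in BHI (50 μL) in the left. After 20–24 h, tracer was given IV and dynamic PET/CT run up to 120 min. Uptake was %ID/cc, with blood taken from the left ventricle (n = 7, mean ± SEM). Ex vivo gamma counting gave %ID/g (n = 6). Groups were compared by two-tailed Mann-Whitney U test.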

[3] = test system: MSSA and MRSA; type: in vivo, rat
Outline: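 Female Sprague-Dawley rats (10 weeks) received 50 μL S. aureus Newman (MSSA) in the right triceps and MRSA ATCC BAA1762 in the left triceps, each at 8 log10 CFU. Oxacillin began 2–4 h after infection: 4 subcutaneous 200 mg/kg doses over 20 h. Tracer was 22.2–44.4 MBq in saline by tail-vein catheter under anesthesia. PET/CT was done 2–4 h after the last dose.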

[4] = test system: S. aureus (Newman); experiment: Mouse S. aureus thigh infection model, PET and ex vivo biodistribution; type: in vivo
[5] = test system: S. aureus; experiment: Compartment PK model of dynamic 2-[18F]F-PABA PET data; type: in vivo, rat; settings: after 2 h, simulation with compartment PK model
Outline: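 Dynamic PET data came from blood and the infected right triceps of S. aureus-infected rats. Specific and nonspecific activities at the sites were then simulated.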

[6] = test system: S. aureus; type: in vivo, rat; settings: tracer containing 2 mg 19F-PABA, two hours after injection, ex vivo
Outline: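 Rats carried live S. aureus Newman in the right triceps and heat-killed bacteria in BHI in the left triceps (sterile inflammation). They received 29.6–37 MBq tracer spiked with 2 mg 19F-PABA via the tail vein. At 2 h animals were sacrificed. Organ radioactivity was gamma-counted and bacterial load determined by plating and CFU enumeration.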

[7] = test system: J774 murine macrophages; experiment: In vitro uptake of 2-[18F]F-PABA by mammalian cells; type: cell-based
Outline: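 J774.1 murine macrophages were cultured in RPMI GlutaMAX with 10% heat-inactivated FBS at 37 °C, 5% CO2. Tracer accumulation was gamma-counted in parallel with bacterial strains. At least six replicates were run. Values were expressed as percentage or normalized to total protein (Bradford).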

[8] = test system: MSSA; experiment: Bacterial burden ex vivo; type: in vivo, rat; settings: four doses of 200 mg/kg subcutaneously over 20 h; untreated 8.4 ± 0.1
[9] = test system: MRSA; experiment: Bacterial burden ex vivo; type: in vivo, rat; settings: four doses of 200 mg/kg subcutaneously over 20 h; untreated 9.0 ± 0.2
[10] = group not treated with oxacillin
[11] = oxacillin-treated, four doses of 200 mg/kg

Question: Which results are given for `Nc1ccc(C(=O)O)c([18F])c1` [2-[^18F]F-PABA, 2-[^18F]fluoro-p-aminobenzoic acid]?
Answer: accumulation in viable versus heat-killed bacteria ([1]; S. aureus ATCC 29213): rapidly accumulated in viable cells but not in heat-killed bacteria; accumulation in clinical strains ([1]; four MSSA and six MRSA clinical strains): accumulates in all the clinical strains tested; infected triceps to inflamed triceps ratio ([2]; 60 min): 5.52; infected triceps to inflamed triceps ratio ([2]; 120 min): 7.95; infected triceps to inflamed triceps ratio ([2]; after 10 min): ~2 fold; signal in infected triceps compared to inflamed muscle ([2]; post-mortem ex vivo analysis, %ID/g): 4.30 ± 0.82; PET signal in left triceps (MRSA infection) [3, 10]: 0.096 ± 0.039 %ID/cc; PET signal in right triceps (MSSA infection) [3, 10]: 0.087 ± 0.041 %ID/cc; PET signal in left triceps (MRSA infection) [3, 11]: 0.079 ± 0.036 %ID/cc; PET signal in right triceps (MSSA infection) [3, 11]: 0.025 ± 0.015 %ID/cc; tracer level in infected versus uninfected thighs ([4]; mouse thigh infection): significantly higher levels of tracer were found in the infected thighs than in uninfected thighs; elimination ([4]; mouse, PET and ex vivo tissue analysis): rapidly eliminated mainly through renal clearance; share of total activity at site of infection from specific accumulation [5]: ~60%; ratio of 2-[18F]F-PABA in infected triceps compared to inflamed muscle [6]: 9.38 ± 2.43; accumulation in mammalian cells [7]: not in mammalian cells

Question: Which results are given for `Cc1onc(-c2ccccc2)c1C(=O)N[C@@H]1C(=O)N2[C@@H]1SC(C)(C)[C@@H]2C(=O)O` [oxacillin]?
Answer: bacterial burden in right triceps (MSSA infection) [8]: 6.4 ± 0.4 log10 CFU/g; bacterial burden in left triceps (MRSA infection) [9]: 8.2 ± 0.3 log10 CFU/g

Question: Which results are given for `OC[C@H]1OC(O)[C@H]([18F])[C@@H](O)[C@@H]1O` (stereo partly shown) [[^18F]FDG, [^18F]fluorodeoxyglucose, reference compound]?
Answer: PET signal at infection site versus sterile inflammation [2]: not significantly different; PET signal at infection site versus sterile inflammation ([2]; listed as [^18F]F-FDG): no difference
